NTR1 ag: activates human neurotensin receptor 1. P30989. 330,000 tested, 0.17% active. activation, % at 20 µM. NTR1-U2OS beta-arrestin-GFP spot imaging, agonist mode;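 active = activation at or above 40% of the spot to cytoplasm intensity ratio, with at least 20 cells analyzed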;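 note: 0% = DMSO without peptide and 100% = 100 nM NTR1 peptide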
GRK2 inh: human GRK2 inhibition via aptamer displacement; AID 488847; inhibition of aptamer binding, % at 10 µM; 330,000 tested, 0.59% active; bead flow cytometry, FAM-aptamer displacement from GRK2;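 active = inhibition of aptamer binding above 40%, roughly 3 SD of noise, on plates passing a quality check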;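 note: median bead fluorescence of bound FAM aptamer so fluorescent compounds give negative values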
Target sequence (P25098 whole entry, looked up): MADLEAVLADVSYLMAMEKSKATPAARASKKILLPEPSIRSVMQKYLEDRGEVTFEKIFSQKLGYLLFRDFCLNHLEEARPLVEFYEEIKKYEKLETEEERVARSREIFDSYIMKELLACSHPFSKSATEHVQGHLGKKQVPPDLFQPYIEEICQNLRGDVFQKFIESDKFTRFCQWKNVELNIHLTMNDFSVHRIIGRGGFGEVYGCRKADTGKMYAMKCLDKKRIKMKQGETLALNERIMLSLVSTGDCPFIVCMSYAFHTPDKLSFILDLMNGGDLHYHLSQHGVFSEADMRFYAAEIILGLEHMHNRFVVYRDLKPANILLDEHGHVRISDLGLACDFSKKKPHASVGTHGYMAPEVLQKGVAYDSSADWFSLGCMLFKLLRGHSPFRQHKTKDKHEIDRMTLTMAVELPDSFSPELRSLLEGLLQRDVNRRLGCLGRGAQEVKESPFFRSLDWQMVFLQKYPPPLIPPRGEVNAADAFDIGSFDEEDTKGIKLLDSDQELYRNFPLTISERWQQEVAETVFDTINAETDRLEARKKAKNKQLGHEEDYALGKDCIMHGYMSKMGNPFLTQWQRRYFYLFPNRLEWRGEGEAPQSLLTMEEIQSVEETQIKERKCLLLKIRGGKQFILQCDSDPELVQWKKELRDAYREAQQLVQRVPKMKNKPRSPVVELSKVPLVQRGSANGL
H9c2 TAG inh: inhibitors of triacylglycerol accumulation. H9c2 cells, Nile Red lipid (TAG) fluorescence; cells loaded with 200 µM oleic acid. inhibition, % at 12.5 µM. 230,000 tested, 0.66% active. AID 651582;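 active = pattern-corrected inhibition of lipid staining of at least 50% with the nuclear-stain viability signal not falling by more than 50%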;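 note: 0% = DMSO wells and 100% = triacsin C control wells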
Beta2AR agonist: activates human beta-2 adrenergic receptor causing internalization; 340,000 tested, 0.43% active; Am2.2-beta2AR cells, FAP receptor internalization, flow cytometry; response, % (concentration not given with the values); P07550; AID 504454;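 active = response above a set limit, near 3 SD of response in nonfluorescent compounds, cut at about 42% in these data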
Hep lipid drop: modulators of hepatic lipid droplet formation | AML12 mouse hepatocytes, oleate lipid droplets, BODIPY imaging | inhibition, % at 6.5 µM | 240,000 tested, 0.4% active | AID 1656;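 active = lipid droplet intensity inhibited by at least 50%, with more than 500 cells counted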
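System: AML12 hepatocytes (mouse). Probe or stimulus: oleic acid at 100 µM to induce lipid droplet formation. Times: overnight treatment with compound plus oleate. Detection: Image-based BODIPY and DAPI two-channel analysis. Evaluation: percent inhibition of filter-corrected integrated lipid droplet intensity per well.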
Arr AP2 block: blocks beta-arrestin peptide binding to AP2 adaptin; FITC-arrestin peptide / GST-AP2 beads, flow cytometry; AP2 beta2 appendage carries R879A mutation; 340,000 tested, 0.31% active; AID 504490; inhibition, % at 10 µM;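 active = inhibition above a set limit, near 3 SD of compounds lacking own fluorescence, cut at about 54% in these data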;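 note: plate controls were DMSO wells for no effect and 5 µM unlabelled arrestin peptide for full effect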
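test system = AP2 appendage R879A on GSH beads | buffer or medium = PBS plus Tween 20 (0.05%) and BSA (0.1%) | incubation = 12 min plus 1 h, RT | detection = bead flow cytometry, FITC channel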
GRK2 inh confirm: confirmation of human GRK2 inhibitors displacing RNA aptamer. AID 504451. 2,000 tested, 4% active. bead-bound GRK2, FAM-aptamer displacement, flow cytometry. shares compounds with GRK2 inh. aptamer displacement, % at 10 µM;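 active = aptamer displacement above 40%, near three times the noise of non-fluorescent compounds, on plates passing quality checks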;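 note: negative values mostly reflect intrinsic compound fluorescence rather than true enhancement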
Aptamer quench SP: counter-screen for GRK2 aptamer inhibitors: fluorescent aptamer quenchers | shares compounds with GRK2 inh | Carboxyfluorescein RNA aptamer on beads, flow cytometry quenching; stronger effect = lower value | fluorescence response (% of DMSO), % at 10 µM | 2,000 tested, under 10 active | AID 504580;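 active = compounds that quench the bead-bound fluorescent RNA probe, cutting fluorescence to under half of the solvent control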;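 note: counterscreen run without GRK2 so only probe quenching by compound is measured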
Numbers without * were called inactive; · = not tested or not shown. Most compounds without a hit are left out; they make up all but 2% or so of the library.

SMILES	NTR1 ag	GRK2 inh	H9c2 TAG inh	Beta2AR agonist	Hep lipid drop	Arr AP2 block	GRK2 inh confirm	Aptamer quench SP
COc1ccc(-c2ccc3c(c2)S(=O)(=O)c2cccc(C(=O)NCc4cc(C)oc4C(F)(F)F)c2C3=O)cc1OC	5	0	23	-4	·	-14	·	·
Cc1ccccc1-n1c(SC(C)C(=O)NCC2CCCO2)nnc1-c1ccncc1 (configuration not stated)	·	·	-3	-4	·	5	·	·
CCOc1cc(S(=O)(=O)NCCCN2CCOCC2)c(C)cc1C	2	0	-1	-1	-5	15	·	·
Cc1cc(Cl)cc(C)c1OCCCCCn1ccnc1	0	0	·	1	3	-5	·	·
COc1ccc(N2CCN(CCCn3c(=S)[nH]c4ccccc4c3=O)CC2)cc1	1	23	·	6	9	1	-2	95
Brc1cccc(C2Nc3cccc4cccc(c34)N2)c1	1	3	·	6	3	21	·	·
Cc1ccc(SCc2c(C(=O)N/N=C/c3ccc4c(c3)OCO4)nnn2-c2nonc2N)cc1	1	51*	·	-5	-2	-9	-3	96
Cc1cccc2c1cnn2C(=O)CCC(=O)N1CCC(C)CC1	5	70*	-9	4	-19	-3	-2	95
CC1(C)N([O-])c2cc([N+](=O)[O-])ccc2[N+]1=O	3	68*	·	3	14	37	3	95
CC(C)Cc1nc2oc3c(=O)[nH]cnc3c2c2c1CCC2	0	93*	-2	-4	·	1	1	100
CC(C)NC(=O)Cn1cc(S(=O)(=O)N2CCCC2)c(S(=O)(=O)N2CCCC2)c1	0	1	·	0	10	10	·	·
COc1cccc(N2CCN(CC(=O)NC3=Nc4ccccc4N=C(C)C3c3ccccc3)CC2)c1 (configuration not stated)	7	1	-10	2	-22	4	·	·
COc1ccccc1NS(=O)(=O)c1ccc(C(=O)N2CC(C)OC(C)C2)cc1 (configuration not stated)	1	4	7	-1	·	-39	·	·
CCc1ccc(C(=O)N/N=C/c2ccncc2)s1	-1	0	10	2	-4	10	·	·
NC(=O)[C@@H]1CCCNc2c(I)cc([N+](=O)[O-])cc2C(=O)N[C@@H](CCC(=O)O)C(=O)N[C@@H](CO)C(=O)N1	-2	88*	6	0	1	-1	-15	129
COCCCn1c(SCc2nnc(-c3ccccc3)o2)nc2sc3c(c2c1=O)CCC3	9	2	-2	-19	·	8	·	·
C[C@@H]1NC(=O)OC1c1ccco1 (some centres not stated)	0	76*	1	-6	·	-7	5	99
CCCCc1nc(SCC(=O)Nc2cccc(Cl)c2)n[nH]1	0	0	-4	-2	2	42	·	·
CCOC(=O)C1=C(C)NC(C)=C(C(=O)OC)C1c1cccc(Cl)c1Cl (configuration not stated)	19	0	-34	-3	-1	-4	-3	95
CCC(=O)N1CCN(c2ccccc2NC(=O)COc2ccc(C(C)C)cc2)CC1	7	0	10	10	-9	1	·	·
CCOC(=O)C1CCN(C(=S)Nc2ccc(S(N)(=O)=O)cc2)CC1	1	0	·	6	-9	8	·	·
Cc1nn(-c2cccc(Cl)c2)nc1C(=O)Nc1cccc(C(=O)NC2CC2)c1	9	2	-5	16	·	-12	1	96
Cc1cccc(S(=O)(=O)Nc2cc(Cl)ccc2N2CCOCC2)c1	4	81*	5	2	·	-15	-2	106
Cc1oc(-c2ccccc2Cl)nc1CSCC(=O)NC1CCCC1	-1	30	-20	-2	6	6	0	99
CC1CC(C)CN(S(=O)(=O)c2cccc(C(=O)OCCN3CCCC3=O)c2)C1 (configuration not stated)	-1	89*	·	8	1	-9	2	98
SMILES	NTR1 ag	GRK2 inh	H9c2 TAG inh	Beta2AR agonist	Hep lipid drop	Arr AP2 block	GRK2 inh confirm	Aptamer quench SP
COc1ccc(NC(=O)CN(C)C(=O)CNC(=O)c2cccs2)cc1	1	4	4	-1	-6	25	·	·
CC1CN(C(=O)c2cccc(S(=O)(=O)N3CCOCC3)c2)CC(C)O1 (configuration not stated)	0	27	·	-1	·	9	1	100
O=S(=O)(Nc1cc(Sc2cccc3cccnc23)c(O)c2ccccc12)c1ccc(F)cc1	·	42*	·	·	-14	·	3	97
COc1cc2c(cc1NC(=O)c1cccc([N+](=O)[O-])c1)oc1ccccc12	6	92*	22	7	3	-11	-23	105
Nc1cc(C(=O)OCC(=O)N2CCN(C(=O)COC(=O)c3ccc(Cl)c(N)c3)CC2)ccc1Cl	0	·	19	-2	·	10	·	·
CCOC(=O)c1c(C)[nH]c(C(=O)COC(=O)COc2ccc(OC)cc2)c1C	0	70*	·	10	10	-7	2	96
CCOc1cc(-c2nc(-c3ccccc3)c(-c3cc([N+](=O)[O-])ccc3C)[nH]2)ccc1O	8	0	·	-2	9	-6	·	·
O=C(c1cccc(S(=O)(=O)N2CCc3ccccc32)c1)N1CCN(c2ccccn2)CC1	-1	2	-18	-9	-26	5	0	97
Nc1c(C(=O)NCCc2ccccc2)nnn1Cc1ccc(Br)cc1F	2	50*	-19	-6	9	-8	-7	103
CCOc1ccc(Cl)cc1CNCCCSc1ncccn1	-1	0	-22	-14	-10	-11	·	·
CCOc1ccc(NC(=O)CSc2nnc(C3CC3)n2C)cc1S(=O)(=O)N1CCCCC1	0	2	-8	-3	·	-24	·	·
COc1ccc(S(=O)(=O)N2CCN(Cc3cccc(Cl)c3)CC2)cc1	-1	1	-11	1	0	5	·	·
Cc1ccc(S(=O)(=O)N(C)c2ccc(C(=O)N3CCc4ccccc4C3)cc2)cc1	5	57*	9	-7	-1	4	-4	98
CCc1ccc(NC(=O)CSc2nnc(CC)c(CC)n2)cc1	2	0	·	-6	·	-15	·	·
O=C(c1ccc(Cl)c(S(=O)(=O)NCc2ccccc2)c1)N1CCN(c2ccccn2)CC1	-2	2	·	0	·	-2	-2	103
CCc1ccc(N(CC(=O)N2CCCCCC2)S(C)(=O)=O)cc1	2	1	·	4	0	-2	·	·
COc1ccc2c(c1)C(=O)N(c1ccccc1C)C(=O)C2(C)C	1	78*	-15	-7	-18	-4	2	99
Cc1c(Cl)cccc1NS(=O)(=O)c1cn(C)c(=O)n(C)c1=O	-2	59*	-1	3	-8	-3	-2	102

Source: PubChem BioAssay (several laboratories)
